Experimental data: ChEMBL document CHEMBL1158358, “Synthesis, antimicrobial and cytotoxic activities of some 5-arylidene-4-thioxo-thiazolidine-2-ones” (Eur J Med Chem, 2009)
Converted amounts (≈) assume the structure as drawn.

Experiments:
Assay type in all cases: functional
[1] = tested on: Staphylococcus aureus; assay: Antimicrobial activity against Staphylococcus aureus UFPEDA 01 after 20 hrs by twofold serial dilution technique; conditions: UFPEDA 01, 20 h
How it was run: (§1)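 Twofold serial dilution MIC in agar plates against Gram-positive strains and multidrug-resistant clinical isolates. Inoculum applied was 10⁵ CFU/plate. Plates with culture medium plus DMSO served as negative control. MIC was read after incubation at 35 °C for 20 h.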

[2] = tested on: Bacillus subtilis; assay: Antimicrobial activity against Bacillus subtilis UFPEDA 16 after 20 hrs by twofold serial dilution technique; conditions: UFPEDA 16, 20 h
How it was run: (§2)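 MIC was determined by twofold serial dilution. Bacteria were tested in plates at 10⁵ CFU/plate and read after 20 h. C. albicans was tested in tubes at 10³ CFU/tube and read after 48 h. All incubations were at 35 °C. Medium plus DMSO served as the negative control.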

[3] = tested on: Micrococcus luteus; assay: Antimicrobial activity against Micrococcus luteus UFPEDA 06 after 20 hrs by twofold serial dilution technique; conditions: UFPEDA 06, 20 h; how it was run: as §2
[4] = tested on: Enterococcus faecalis; assay: Antimicrobial activity against Enterococcus faecalis UFPEDA 138 after 20 hrs by twofold serial dilution technique; conditions: UFPEDA 138, 20 h; how it was run: as §2
[5] = tested on: Mycolicibacterium smegmatis; assay: Antimicrobial activity against Mycobacterium smegmatis UFPEDA 71 after 20 hrs by twofold serial dilution technique; conditions: UFPEDA 71, 20 h; how it was run: as §2
[6] = tested on: Candida albicans; assay: Antimicrobial activity against Candida albicans UFPEDA 1007 after 48 hrs by twofold serial dilution technique; conditions: UFPEDA 1007, 48 h; how it was run: as §2
[7] = tested on: Staphylococcus aureus; assay: Antimicrobial activity against multidrug-resistant Staphylococcus aureus H.C. 20981 isolate after 20 hrs by twofold serial dilution technique; conditions: H.C. 20981, 20 h; how it was run: as §1
[8] = tested on: Staphylococcus aureus; assay: Antimicrobial activity against multidrug-resistant Staphylococcus aureus H.C. 21141 isolate after 20 hrs by twofold serial dilution technique; conditions: H.C. 21141, 20 h; how it was run: as §1
[9] = tested on: Staphylococcus aureus; assay: Antimicrobial activity against multidrug-resistant Staphylococcus aureus H.C. 21036 isolate after 20 hrs by twofold serial dilution technique; conditions: H.C. 21036, 20 h; how it was run: as §1
[10] = tested on: Staphylococcus aureus; assay: Antimicrobial activity against multidrug-resistant Staphylococcus aureus H.C. 20489 isolate after 20 hrs by twofold serial dilution technique; conditions: H.C. 20489, 20 h; how it was run: as §1
[11] = tested on: Staphylococcus aureus; assay: Antimicrobial activity against multidrug-resistant Staphylococcus aureus H.C. 20794 isolate after 20 hrs by twofold serial dilution technique; conditions: H.C. 20794, 20 h; how it was run: as §1
[12] = tested on: Staphylococcus aureus; assay: Antimicrobial activity against multidrug-resistant Staphylococcus aureus H.C. 20905 isolate after 20 hrs by twofold serial dilution technique; conditions: H.C. 20905, 20 h; how it was run: as §1
[13] = tested on: Enterococcus faecalis; assay: Antimicrobial activity against multidrug-resistant Enterococcus faecalis H.C. 21752 isolate after 20 hrs by twofold serial dilution technique; conditions: H.C. 21752, 20 h; how it was run: as §1
[14] = tested on: Enterococcus faecalis; assay: Antimicrobial activity against multidrug-resistant Enterococcus faecalis H.C. 21944 isolate after 20 hrs by twofold serial dilution technique; conditions: H.C. 21944, 20 h; how it was run: as §1
[15] = tested on: Enterococcus faecalis; assay: Antimicrobial activity against multidrug-resistant Enterococcus faecalis H.C. 24708 isolate after 20 hrs by twofold serial dilution technique; conditions: H.C. 24708, 20 h; how it was run: as §1
[16] = tested on: Enterococcus faecalis; assay: Antimicrobial activity against multidrug-resistant Enterococcus faecalis H.C. 24962 isolate after 20 hrs by twofold serial dilution technique; conditions: H.C. 24962, 20 h; how it was run: as §1
[17] = tested on: Staphylococcus; assay: Antimicrobial activity against coagulase-negative Staphylococcus H.A.M. 278 isolate after 20 hrs by twofold serial dilution technique; conditions: H.A.M. 278, 20 h; how it was run: as §2
[18] = tested on: Staphylococcus; assay: Antimicrobial activity against coagulase-negative Staphylococcus H.A.M. 338 isolate after 20 hrs by twofold serial dilution technique; conditions: H.A.M. 338, 20 h; how it was run: as §2
[19] = tested on: NCI-H292; assay: Cytotoxicity against human NCI-H292 cells at 10 ug/mL after 72 hrs by MTT assay; conditions: NCI-H292, 72 h, read-out: GI
How it was run: (§3)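 MTT antiproliferative assay. Cells were diluted to 10⁵ cells/mL in 96-well plates and preincubated for 24 h at 37 °C in humid 5% CO₂. Compounds or vincristine (reference) were then added. Formazan was dissolved and OD read at 540 nm, compared with medium-only control cells. Run in triplicate.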

[20] = tested on: NCI-H292; assay: Cytotoxicity against human NCI-H292 cells at 5 ug/mL after 72 hrs by MTT assay; conditions: NCI-H292, 72 h, read-out: GI; how it was run: as §3
[21] = tested on: NCI-H292; assay: Cytotoxicity against human NCI-H292 cells at 2.5 ug/mL after 72 hrs by MTT assay; conditions: NCI-H292, 72 h, read-out: GI; how it was run: as §3
[22] = tested on: NCI-H292; assay: Cytotoxicity against human NCI-H292 cells at 1.25 ug/mL after 72 hrs by MTT assay; conditions: NCI-H292, 72 h, read-out: GI; how it was run: as §3
[23] = tested on: HEp-2; assay: Cytotoxicity against human Hep2 cells at 10 ug/mL after 72 hrs by MTT assay; conditions: HEp-2, 72 h, read-out: GI; how it was run: as §3
[24] = tested on: HEp-2; assay: Cytotoxicity against human Hep2 cells at 5 ug/mL after 72 hrs by MTT assay; conditions: HEp-2, 72 h, read-out: GI; how it was run: as §3
[25] = tested on: HEp-2; assay: Cytotoxicity against human Hep2 cells at 2.5 ug/mL after 72 hrs by MTT assay; conditions: HEp-2, 72 h, read-out: GI; how it was run: as §3
[26] = tested on: HEp-2; assay: Cytotoxicity against human Hep2 cells at 1.25 ug/mL after 72 hrs by MTT assay; conditions: HEp-2, 72 h, read-out: GI; how it was run: as §3
[27] = tested on: Serratia marcescens; assay: Antimicrobial activity against Serratia marcescens UFPEDA 398 at 300 ug/disk after 24 hrs by disk diffusion method; conditions: UFPEDA 398, 24 h, read-out: IZ
How it was run: (§4)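 Preliminary screen by disk diffusion. Paper disks (6 mm) holding 300 µg of compound were placed on agar plates inoculated with a standardized microbial suspension. DMSO-only disks served as negative controls. A mean inhibition zone below 7 mm was scored as no sensitivity. Values are means, n = 3.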

[28] = tested on: Escherichia coli; assay: Antimicrobial activity against Escherichia coli UFPEDA 224 at 300 ug/disk after 24 hrs by disk diffusion method; conditions: UFPEDA 224, 24 h, read-out: IZ; how it was run: as §4
[29] = tested on: Staphylococcus aureus; assay: Antimicrobial activity against Staphylococcus aureus UFPEDA 01 at 300 ug/disk after 24 hrs by disk diffusion method; conditions: UFPEDA 01, 24 h, read-out: IZ; how it was run: as §4
[30] = tested on: Bacillus subtilis; assay: Antimicrobial activity against Bacillus subtilis UFPEDA 16 at 300 ug/disk after 24 hrs by disk diffusion method; conditions: UFPEDA 16, 24 h, read-out: IZ; how it was run: as §4
[31] = tested on: Micrococcus luteus; assay: Antimicrobial activity against Micrococcus luteus UFPEDA 06 at 300 ug/disk after 24 hrs by disk diffusion method; conditions: UFPEDA 06, 24 h, read-out: IZ; how it was run: as §4
[32] = tested on: Enterococcus faecalis; assay: Antimicrobial activity against Enterococcus faecalis UFPEDA 138 at 300 ug/disk after 24 hrs by disk diffusion method; conditions: UFPEDA 138, 24 h, read-out: IZ; how it was run: as §4
[33] = tested on: Pseudomonas aeruginosa; assay: Antimicrobial activity against Pseudomonas aeruginosa UFPEDA 39 at 300 ug/disk after 24 hrs by disk diffusion method; conditions: UFPEDA 39, 24 h, read-out: IZ; how it was run: as §4
[34] = tested on: Mycolicibacterium smegmatis; assay: Antimicrobial activity against Mycobacterium smegmatis UFPEDA 71 at 300 ug/disk after 24 hrs by disk diffusion method; conditions: UFPEDA 71, 24 h, read-out: IZ; how it was run: as §4
[35] = tested on: Candida albicans; assay: Antimicrobial activity against Candida albicans UFPEDA 1007 at 300 ug/disk after 48 hrs by disk diffusion method; conditions: UFPEDA 1007, 48 h, read-out: IZ; how it was run: as §4

Row | Structure (SMILES) | MIC [1] [µg/mL] | MIC [2] [µg/mL] | MIC [3] [µg/mL] | MIC [4] [µg/mL] | MIC [5] [µg/mL] | MIC [6] [µg/mL] | MIC [7] [µg/mL] | MIC [8] [µg/mL] | MIC [9] [µg/mL] | MIC [10] [µg/mL] | MIC [11] [µg/mL] | MIC [12] [µg/mL] | MIC [13] [µg/mL] | MIC [14] [µg/mL] | MIC [15] [µg/mL] | MIC [16] [µg/mL] | MIC [17] [µg/mL] | MIC [18] [µg/mL] | inhibition of growth at 10 µg/mL [19] [%] | inhibition of growth at 5 µg/mL [20] [%] | further results
1 | O=C1NC(=S)/C(=C/c2ccc(F)cc2)S1 | 4 (≈ 16.7 µM) | 16 (≈ 66.9 µM) | 16 (≈ 66.9 µM) | 32 (≈ 134 µM) | 16 (≈ 66.9 µM) | 32 (≈ 134 µM) | 4 (≈ 16.7 µM) | 32 (≈ 134 µM) | 2 (≈ 8.36 µM) | 2 (≈ 8.36 µM) | 2 (≈ 8.36 µM) | 2 (≈ 8.36 µM) | 32 (≈ 134 µM) | 32 (≈ 134 µM) | 16 (≈ 66.9 µM) | 16 (≈ 66.9 µM) | 32 (≈ 134 µM) | 32 (≈ 134 µM) | 38 | 31.6 | inhibition of growth at 2.5 µg/mL [21]: 17.5%; inhibition of growth at 1.25 µg/mL [22]: 7.32%; inhibition of growth at 10 µg/mL [23]: 30.1%; inhibition of growth at 5 µg/mL [24]: 20.6%; inhibition of growth at 2.5 µg/mL [25]: -4.51%; inhibition of growth at 1.25 µg/mL [26]: -10.8%; zone of inhibition at 300 µg/disc [27]: < 7 mm; zone of inhibition at 300 µg/disc [28]: < 7 mm; zone of inhibition at 300 µg/disc [29]: 29 mm; zone of inhibition at 300 µg/disc [30]: 26 mm; zone of inhibition at 300 µg/disc [31]: 29 mm; zone of inhibition at 300 µg/disc [32]: 24 mm; zone of inhibition at 300 µg/disc [33]: < 7 mm; zone of inhibition at 300 µg/disc [34]: 25 mm; zone of inhibition at 300 µg/disc [35]: 17 mm
2 | O=C1NC(=S)/C(=C/c2cccc(F)c2)S1 | 4 (≈ 16.7 µM) | 16 (≈ 66.9 µM) | 16 (≈ 66.9 µM) | 32 (≈ 134 µM) | 32 (≈ 134 µM) | 64 (≈ 267 µM) | 2 (≈ 8.36 µM) | 16 (≈ 66.9 µM) | 2 (≈ 8.36 µM) | 2 (≈ 8.36 µM) | 2 (≈ 8.36 µM) | 2 (≈ 8.36 µM) | 16 (≈ 66.9 µM) | 8 (≈ 33.4 µM) | 8 (≈ 33.4 µM) | 8 (≈ 33.4 µM) | 16 (≈ 66.9 µM) | 16 (≈ 66.9 µM) | 26.8 | 13.1 | inhibition of growth at 2.5 µg/mL [21]: 3.43%; inhibition of growth at 1.25 µg/mL [22]: 2.1%; inhibition of growth at 10 µg/mL [23]: 20.9%; inhibition of growth at 5 µg/mL [24]: 19.8%; inhibition of growth at 2.5 µg/mL [25]: 7.03%; inhibition of growth at 1.25 µg/mL [26]: 0.84%; zone of inhibition at 300 µg/disc [27]: < 7 mm; zone of inhibition at 300 µg/disc [28]: < 7 mm; zone of inhibition at 300 µg/disc [29]: 28 mm; zone of inhibition at 300 µg/disc [30]: 20 mm; zone of inhibition at 300 µg/disc [31]: 27 mm; zone of inhibition at 300 µg/disc [32]: 22 mm; zone of inhibition at 300 µg/disc [33]: < 7 mm; zone of inhibition at 300 µg/disc [34]: 20 mm; zone of inhibition at 300 µg/disc [35]: 16 mm
